In brackets after ≈: the same amount, converted by molar mass.
What was measured:
Assay type in all cases: functional
[1] = system: Mycobacterium tuberculosis; assay: Antimicrobial activity against drug-susceptible Mycobacterium tuberculosis isolate 4 expressing wild type atpE Asp28Pro mutant selected after 10 times MIC drug exposure
Procedure, shortened: (§1)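 Each resistant mutant clone (one colony picked per independent fluctuation culture selected on drug agar) is suspended in PBS, sonicated and applied by 96-pin replicator. Nonselective and rifampin control plates are included. Plates are read after 4 weeks; MIC is the lowest concentration with no visible growth.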

[2] = system: Mycobacterium tuberculosis; assay: Antimicrobial activity against multidrug-resistant Mycobacterium tuberculosis isolate 5 expressing wild type atpE and F0 operon selected after 10 times MIC drug exposure; procedure, shortened: as §1
[3] = system: Mycobacterium tuberculosis; assay: Antimicrobial activity against multidrug-resistant Mycobacterium tuberculosis H37Rv
[4] = system: Mycobacterium tuberculosis; assay: Antimicrobial activity against drug-susceptible Mycobacterium tuberculosis isolate 4 expressing wild type atpE Glu61Asp mutant selected after 30 times MIC drug exposure; procedure, shortened: as §1
[5] = system: Mycobacterium tuberculosis; assay: Antimicrobial activity against drug-susceptible Mycobacterium tuberculosis isolate 6 expressing wild type atpE Glu61Asp mutant selected after 30 times MIC drug exposure; procedure, shortened: as §1
[6] = system: Mycobacterium tuberculosis; assay: Antimicrobial activity against drug-susceptible Mycobacterium tuberculosis isolate 6 expressing wild type atpE Ala63Pro mutant selected after 30 times MIC drug exposure; procedure, shortened: as §1
[7] = system: Mycobacterium tuberculosis; assay: Antimicrobial activity against drug-susceptible Mycobacterium tuberculosis H37Rv expressing wild type atpE Ala63Pro mutant selected after 30 times MIC drug exposure; procedure, shortened: as §1
[8] = system: Mycobacterium tuberculosis; assay: Antimicrobial activity against multidrug-resistant Mycobacterium tuberculosis isolate 5 expressing wild type atpE Ile66Met mutant selected after 30 times MIC drug exposure; procedure, shortened: as §1
[9] = system: Mycobacterium tuberculosis; assay: Antimicrobial activity against multidrug-resistant Mycobacterium tuberculosis isolate 5 expressing wild type atpE Ala63Pro mutant selected after 10 times MIC drug exposure; procedure, shortened: as §1
[10] = system: Mycobacterium tuberculosis; assay: Antimicrobial activity against multidrug-resistant Mycobacterium tuberculosis isolate 5 expressing wild type atpE selected after 10 times MIC drug exposure; procedure, shortened: as §1
[11] = system: Mycobacterium tuberculosis; assay: Antimicrobial activity against multidrug-resistant Mycobacterium tuberculosis isolate 3 expressing wild type atpE and F0 operon selected after 30 times MIC drug exposure; procedure, shortened: as §1
[12] = system: Mycobacterium tuberculosis; assay: Antimicrobial activity against multidrug-resistant Mycobacterium tuberculosis isolate 3 expressing wild type atpE selected after 30 times MIC drug exposure; procedure, shortened: as §1
[13] = system: Mycobacterium tuberculosis; assay: Antimicrobial activity against multidrug-resistant Mycobacterium tuberculosis isolate 3 expressing wild type atpE and ATP synthase selected after 10 times MIC drug exposure; procedure, shortened: as §1
[14] = system: Mycobacterium tuberculosis; assay: Antimicrobial activity against multidrug-resistant Mycobacterium tuberculosis isolate 3 expressing wild type atpE and F0 operon selected after 10 times MIC drug exposure; procedure, shortened: as §1
[15] = system: Mycobacterium tuberculosis; assay: Antimicrobial activity against multidrug-resistant Mycobacterium tuberculosis isolate 3 expressing wild type atpE selected after 10 times MIC drug exposure; procedure, shortened: as §1
[16] = system: Mycobacterium tuberculosis; assay: Antimicrobial activity against multidrug-resistant Mycobacterium tuberculosis isolate 2 expressing wild type atpE selected after 10 times MIC drug exposure; procedure, shortened: as §1
[17] = system: Mycobacterium tuberculosis; assay: Antimicrobial activity against multidrug-resistant Mycobacterium tuberculosis isolate 2 expressing atpE Glu61Asp mutant selected after 10 times MIC drug exposure; procedure, shortened: as §1
[18] = system: Mycobacterium tuberculosis; assay: Antimicrobial activity against multidrug-resistant Mycobacterium tuberculosis isolate 2 expressing atpE Ala28Val mutant selected after 10 times MIC drug exposure; procedure, shortened: as §1
[19] = system: Mycobacterium tuberculosis; assay: Antimicrobial activity against multidrug-resistant Mycobacterium tuberculosis isolate 1 expressing atpE Glu63Asp mutant selected after 30 times MIC drug exposure; procedure, shortened: as §1
[20] = system: Mycobacterium tuberculosis; assay: Antimicrobial activity against multidrug-resistant Mycobacterium tuberculosis isolate 1 expressing wild type atpE selected after 10 times MIC drug exposure; procedure, shortened: as §1
[21] = system: Mycobacterium tuberculosis; assay: Antimicrobial activity against multidrug-resistant Mycobacterium tuberculosis isolate 1 expressing atpE Glu61Asp mutant selected after 10 times MIC drug exposure; procedure, shortened: as §1
[22] = system: Mycobacterium tuberculosis; assay: Antimicrobial activity against drug-susceptible Mycobacterium tuberculosis isolate 4 expressing wild type atpE Glu61Asp mutant selected after 10 times MIC drug exposure; procedure, shortened: as §1

**Q.** What does the source list for `COc1nc2ccc(Br)cc2cc1[C@@H](c1ccccc1)[C@@](O)(CCN(C)C)c1cccc2ccccc12` [BEDAQUILINE]?
**A.** MIC [1]: 0.3 µg/mL (≈ 0.54 µM); MIC [2]: 0.48 µg/mL (≈ 0.864 µM); MIC [3]: 0.03 µg/mL (≈ 0.054 µM); MIC [4]: 0.48 µg/mL (≈ 0.864 µM); MIC [5]: 0.48 µg/mL (≈ 0.864 µM); MIC [6]: 0.9 µg/mL (≈ 1.62 µM); MIC [7]: 3.84 µg/mL (≈ 6.91 µM); MIC [8]: 0.9 µg/mL (≈ 1.62 µM); MIC [9]: 0.24 µg/mL (≈ 0.432 µM); MIC [10]: 0.12 µg/mL (≈ 0.216 µM); MIC [11]: 0.9 µg/mL (≈ 1.62 µM); MIC [12]: 0.48 µg/mL (≈ 0.864 µM); MIC [13]: 0.9 µg/mL (≈ 1.62 µM); MIC [14]: 0.9 µg/mL (≈ 1.62 µM); MIC [15]: 0.9 µg/mL (≈ 1.62 µM); MIC [16]: 0.12 µg/mL (≈ 0.216 µM); MIC [17]: 0.24 µg/mL (≈ 0.432 µM); MIC [18]: 0.48 µg/mL (≈ 0.864 µM); MIC [19]: 1.92 µg/mL (≈ 3.46 µM); MIC [20]: 0.12 µg/mL (≈ 0.216 µM); MIC [21]: 0.48 µg/mL (≈ 0.864 µM); MIC [22]: 0.96 µg/mL (≈ 1.73 µM)
